Variants at the floor of the assay were thinned out.
B1: tRNA (parent)
chain: GUUCCGUUGGCGUAAUGGUAACGCGUCUCCCUCCUAAGGAGAAGACUGCGGGUUCGAGUCCCGUACGGAACG

Variants of: B1
Assay: yeast fitness relative to wild type (ratio to wild type); higher = fitter; tRNA-Arg(CCU), competitive growth, 37 C, YPD
Outline: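 The tRNA-Arg(CCU) gene variants were made by chemical synthesis with a 3% per-site mutation rate at 69 sites and inserted at the native genomic locus of Saccharomyces cerevisiae. After pooling, the strains were competed in YPD at 37°C for 24 hours in six parallel replicates. Gene amplicons from the start population and each end population were read by 100-nucleotide paired-end sequencing, and Darwinian fitness relative to wild type was taken from genotype frequency changes. Genotypes needed ≥ 100 starting reads, and estimates < 0.5 were set to 0.5.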

Row | Variant | yeast fitness
1 | C33U C61U | 0.734
2 | C33U A36U G51C A69U | 0.551
3 | C33U G44A A65G | 0.606
4 | C34A U54C | 0.566
5 | C33G A57U C62U | ≤ 0.5
6 | C34A | 0.71
7 | C34G | 0.65
8 | C34A U47A G68A | ≤ 0.5
9 | C33U A45C U64G | ≤ 0.5
10 | C33U C55U C60U | ≤ 0.5
11 | C33U G38A C60G U64C | ≤ 0.5
12 | C33G C60U | ≤ 0.5
13 | C33U A36G A45C A57U U59C | ≤ 0.5
14 | C33G U47C G52C C61U | ≤ 0.5
15 | C34A A36G A65C G68C | ≤ 0.5
16 | C34G A40C C62U A69U | 0.573
17 | C33U C34U G50A | 0.608
18 | C34A G44A C46U G68A | 0.56
19 | C34A C46G C60A | ≤ 0.5
20 | C33U U47C A57G | ≤ 0.5
21 | C33G G38C A70C | 0.705
22 | C33U A45C A57U U59C | ≤ 0.5
23 | C33G C46U C60U | ≤ 0.5
24 | C33G G38C C46G U53C A69C | ≤ 0.5

Row | Variant | yeast fitness
25 | C33G C34G A43C G48C C62U | ≤ 0.5
26 | C33G C34U | 0.563
27 | C33G A42G C49U G67A | ≤ 0.5
28 | C33U A40C A45C U59G C60U | ≤ 0.5
29 | C33G G51A U53A G56A G67C | ≤ 0.5
30 | C33G C46A | 0.71
31 | C33U A42C C55G G68C | ≤ 0.5
32 | C33U A65G | 0.665
33 | C33U A37C | 0.556
34 | C33U A37U | 0.55
35 | C33U U47C | 0.713
36 | C33U A36G G39A G44A C55G U59C | ≤ 0.5
37 | C33U G38A G41U C46U | ≤ 0.5
38 | C33G A45C C66A | 0.514
39 | C33G C49A | 0.628
40 | C34A C49A U59G | 0.654
41 | C33G A42G G52A C62A | ≤ 0.5
42 | C33G U47A C61U A69U | 0.573
43 | C33U A40U | 0.616
44 | C33U A40C | 0.777
45 | C34A U47C A57G A65U | ≤ 0.5
46 | C33U G41A C61G | ≤ 0.5
47 | C34A G38C A43U G68A | ≤ 0.5
48 | C34A A42C A45U A65U | ≤ 0.5

Row | Variant | yeast fitness
49 | C34A C46U U47A | ≤ 0.5
50 | C34A A42U A69U | ≤ 0.5
51 | C33G A43C | 0.666
52 | C33U A45C C49U | 0.652
53 | C34A A36C C46A | ≤ 0.5
54 | C34A G44C A57U C62U | ≤ 0.5
55 | C33U A36G C55U A69C | ≤ 0.5
56 | C34A G44C | 0.574
57 | C33U A70G | 0.6
58 | C33U A37G C49U A57U | ≤ 0.5
59 | C33U C46U | 0.708
60 | C33U C46A | 0.821
61 | C34A G56C G58A G63C A65U | ≤ 0.5
62 | C33U A42G | 0.622
63 | C33U A42U | 0.729
64 | C33G C62G | 0.597
65 | C34A A45C G68A | 0.614
66 | C33G A36U G44A U59C | 0.611
67 | C34A G51A G67A | ≤ 0.5
68 | C33U U59A A70G | ≤ 0.5
69 | C34A A45U | 0.698
70 | C33G A40U G51C | ≤ 0.5
71 | C34A G52C C60G | 0.544
72 | C34A A42C | 0.818

Row | Variant | yeast fitness
73 | C34A A42U | 0.618
74 | C33G G63C | ≤ 0.5
75 | C33G G38C | 0.548
76 | C34A G44A A57U | ≤ 0.5
77 | C34A G50A C61G | ≤ 0.5
78 | C33G G39C C55U | 0.515
79 | C33G A69C A70U | 0.611
80 | C34A U47C A70G | 0.612
81 | C34A C66A | 0.509
82 | C33G G41C C61G A65U | ≤ 0.5
83 | C33U A43G U53C | ≤ 0.5
84 | C34A G63A | 0.621
85 | C33G U35C G39A | ≤ 0.5
86 | C33U A42C C62A | ≤ 0.5
87 | C33U G56U A65G | ≤ 0.5
88 | C33U U47C G48A G58A | 0.506
89 | C33U A57U | 0.546
90 | C33U A57C | ≤ 0.5
91 | C33G G56C A70U | 0.727
92 | C34A U59C | 0.728
93 | C33G A40G G52C | ≤ 0.5
94 | C34A A36G U47C | ≤ 0.5
95 | C33G G56C C62U | ≤ 0.5
96 | C34A A36U G52A C60A | ≤ 0.5

Row | Variant | yeast fitness
97 | C33U U64A | 0.677
98 | C34A A43C | 0.645
99 | C34A A43U | 0.729
100 | C33G C66G | 0.604
101 | C33G A43C C62A G67C | 0.743
102 | C34G A37C G63A | ≤ 0.5
103 | C33U C34A A36G A42U | 0.73
104 | C34G A36U C62U | ≤ 0.5
105 | C33U C49U G51C | 0.512
106 | C33U A42G U59A | ≤ 0.5
107 | C33U A42G U59G | 0.504
108 | C33G G44C | 0.735
109 | C33U A36C A70G | ≤ 0.5
110 | C33G G51A C55A | ≤ 0.5
111 | C33G G52A A65C | ≤ 0.5
112 | C33G G41C G56C G58A G63C A65U | 0.587
113 | C34A C49U G51C C61U | ≤ 0.5
114 | C33U A43C C46G | ≤ 0.5
115 | C33G A42U A43U A65C G68C | 0.553
116 | C34G A37U C62A | ≤ 0.5
117 | C34A C60G | 0.664
118 | C33G A37U A40C | ≤ 0.5
119 | C33U G38A C46U U64C | 0.536
120 | C33U A37U C61U | ≤ 0.5

Row | Variant | yeast fitness
121 | C34G A37G A65G | 0.966
122 | C34A A36G | 0.741
123 | C34A A36U | 0.518
124 | C34A A36C | 0.511
125 | C33G A42U | 0.73
126 | C33G A42C | 0.675
127 | C33U G39A A69C | ≤ 0.5
128 | C33G A40G G58A C66G | ≤ 0.5
129 | C33G G48A C66G A70C | 0.524
130 | C33U G48C | 0.778
131 | C34G A36C | ≤ 0.5
132 | C34G A36G | 0.644
133 | C34A A42G C46U | ≤ 0.5
134 | C33U G51C | ≤ 0.5
135 | C33G A45G A70U | ≤ 0.5
136 | C33G G68C | 0.558
137 | C33G G68A | 0.671
138 | C33U C34G C66U | 0.542
139 | C33U A40C C60G | ≤ 0.5
140 | C34A U64A | 0.783
141 | C33G G41C G56C G58A U59C G63C A65U | ≤ 0.5
142 | C33U A37U C60G A69C | ≤ 0.5
143 | C34A C46U U47A U59G | ≤ 0.5
144 | C34A C49G G50A U64A | 0.551

Row | Variant | yeast fitness
145 | C33G A40G A43G G44A | ≤ 0.5
146 | C34A G52C | 0.721
147 | C34A G52A | 0.741
148 | C33G A40G G51C C61U A65U | 0.667
149 | C33U G39A A57G | ≤ 0.5
150 | C34A C46U C61G | ≤ 0.5
151 | C33U A40U C66U | ≤ 0.5
152 | C33U U59A | 0.67
153 | C33U C46G C49U | 0.632
154 | C33U G41C A45C | 0.621
155 | C33U A43G A70U | 0.637
156 | C33U A37U C62U | ≤ 0.5
157 | C33U G52C G56C | ≤ 0.5
158 | C34A A37C G63C | ≤ 0.5
159 | C34A A37U U54C | 0.542
160 | C33G G41C A43C G67C | ≤ 0.5
161 | C34A A37U G63C | ≤ 0.5
162 | C33G A42G G44A U64C | ≤ 0.5
163 | C33U G39A G63A | ≤ 0.5
164 | C34A A42U G58A C62U G63A | ≤ 0.5
165 | C33U A42C C46A | ≤ 0.5
166 | C34A A37U A69C | ≤ 0.5
167 | C34A U35C | 0.519

Reference: the RNAGym collection of RNA variant scans (doi:10.1126/science.aae0568)
